Reference: ChEMBL document CHEMBL4831480, “Identification of First-in-Class Inhibitors of Kallikrein-Related Peptidase 6 That Promote Oligodendrocyte Differentiation” (J Med Chem, 2021)

Each compound was assayed against T1, Kallikrein-6 (Homo sapiens, UniProt Q92876) (assay: Inhibition of KLK6 (unknown origin) assessed as release of AMC fluorescent product using Boc-QAR-AMC as substrate incubated for 30 mins by microplate reader).
In the case of `Cl.NCc1ccc(NC(=O)c2cc3ccccc3[nH]2)cc1`, the IC50 is reported as “Not Active”.
In the case of `NCc1ccc(NC(=O)c2c[nH]c3ccccc3c2=O)cc1`, the IC50 is reported as “Not Active”.
For `Cl.O=C(NC1CCNCC1)c1ccc2ccccc2c1O`, the IC50 was “Not Active”.
For `CC(C)(C)c1ccc(O)c(CNc2ccc(CN)cc2)c1.Cl`, the IC50 was “Not Active”.
`Cl.NCc1ccc(NC(=O)c2ccc(F)cc2O)cc1` was tested, and the IC50 was “Not Active”.
With `Cl.NCc1ccc(NC(=O)c2c(O)ccc3ccccc23)cc1` the IC50 was “Not Active”.

The compounds below were run against T1, Kallikrein-6 (assay: Inhibition of KLK6 (unknown origin) assessed as release of AMC fluorescent product using Boc-QAR-AMC as substrate at 10 uM incubated for 30 mins by microplate reader).
In short: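 KLK6 (activated with lysylendopeptidase) at 2 nM was preincubated 15 min at 37 °C with compound (10 μM screen, or a range within 0.1–100 μM) or DMSO <2%. Reaction started with Boc-QAR-AMC 100 μM in 50 mM Tris, 1 M citrate, 0.05% Brij-35, pH 7.4. AMC read at ex 360/em 460 nm for 30 min. % inhibition taken from initial rates versus DMSO; IC50 from curve fit; ≥3 independent experiments in duplicate.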
`Cc1cccc(O)c1C(=O)Nc1ccc(CN)cc1` showed an inhibition of 7.27%.
`NCc1ccc(NC(=O)c2ccc3ccccc3c2)cc1` was tested, and the inhibition was 19.8%.
Compound `COc1ccc(O)c(C(=O)Nc2ccc(CN)cc2)c1` has an inhibition of 21.8%.
Work on `NCc1ccc(NC(=O)c2ncccc2O)cc1` yielded an inhibition of 8.86%.
`NCc1ccc(NC(=O)c2cc(Br)ccc2O)cc1` showed an inhibition of 30%.
For `NCc1ccc(NC(=O)c2ccc(C(F)(F)F)cc2O)cc1`, the inhibition was 47%.
`Cc1cccc(C(=O)Nc2ccc(CN)cc2)c1O` gave an inhibition of 20%.
In the case of `NCc1ccc(NC(=O)c2ccccc2O)cc1`, the inhibition is reported as 14.8%.
Compound `Cc1ccc(O)c(C(=O)Nc2ccc(CN)cc2)c1` has an inhibition of 26.5%.
